Experimental findings from ChEMBL document CHEMBL4513216, “Probing the Open Global Health Chemical Diversity Library for Multistage-Active Starting Points for Next-Generation Antimalarials” (ACS Infect Dis, 2020) are described below.

Each structure is given as a SMILES string.

A short description of the data set: Toxicity liver stage against HepG2, at 10uM. In kind it is cell-based. Further details: test concentration 10 uM, cell line HepG2-A16-CD81EGFP. The note with it: human, HepG2-A16-CD81EGFP cells; read-out: INHIBITION
Summed up: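 Uninfected HepG2-A16-CD81EGFP cells, 3 × 10^3 per well, 1536-well, plated on prespotted compound at 10 μM final, parasite-free screening media added to match infected plates; puromycin 10 μM positive, DMSO 0.5% negative; run in parallel with 48 h PbLuc assay at 37 °C, 5% CO2; viability by CellTiter-Glo luminescence, normalized to controls.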
Take `O=S(=O)(CC1CCCN1S(=O)(=O)C1CC1)c1ccccc1` (configuration not stated): the cytotoxicity at 10 µM is -5.75%.
In the case of `C1CCN(Cc2nnn3c2CN(CC2CC2)CCC3)C1`, the cytotoxicity at 10 µM is -139%.
With `O=C([C@H]1COC[C@H]2CN(c3ccncn3)C[C@H]21)N1CCCC1` the figure was -140%.
With `CCn1nc2ccc(S(=O)(=O)N3CCSCC3)cn2c1=O` the figure was 2.4%; with `CC1c2ncc(Cn3cncn3)n2CCN1C(=O)C1CCOCC1` (configuration not stated), -13%; with `COCCNC(=O)Cn1cc2c(n1)c(C)nn2C(C)C`, -6.24%.
With `CC(=O)c1c(O)ccnc1C(F)(F)F` the figure was 2.34%; with `CNC(=O)C1CN(C(=O)c2ccncc2)CCN(S(C)(=O)=O)C1` (configuration not stated), 6.67%; with `Cc1noc(-c2cnc(NC3CC3)nc2-c2ccco2)c1C`, 6.38%.
For `CC(C)c1ncc2c(n1)CN(CC1CCCCO1)CC2` (configuration not stated), the cytotoxicity at 10 µM was found to be 8.86%.
Take `NC(=O)C1CCN(C(=O)NC2CCN(CC3CCCC3)C2)CC1` (configuration not stated): the cytotoxicity at 10 µM turned out to be 13%.
On to `CC(C)CCC(=O)N1CCN(c2ncnc3nc(N)ccc23)CC1`, for which the cytotoxicity at 10 µM turned out to be 8.32%.
The figure for `N#CC1(NC(=O)COc2cc(Cl)cc(Cl)c2)CCOCC1` is -2.53%; for `Cc1ccc(OCCN(C)C2CCOC2=O)cc1` (configuration not stated) it is -146%; for `Cn1cc(CC(=O)N2CCCC(c3cc(C(F)(F)F)[nH]n3)C2)cn1` (configuration not stated) it is -7.11%.
Turning to `CNC(=O)c1sc(C(NC(=O)c2ccccc2)C2CC2)nc1C` (configuration not stated), the cytotoxicity at 10 µM worked out at 2.31%.
With `CCn1cnnc1CNC(=O)NCC(C)(CC)N1CCOCC1` (configuration not stated) the figure was -10.3%; with `Cc1c(COC(C)C)cccc1NC(=O)N1CC[C@H](O)C1`, -11%.
Consider `COCc1ccccc1C(=O)NCC(c1c(F)cccc1F)N(C)C` (configuration not stated), for which the cytotoxicity at 10 µM was -9.75%.
On to `COCCOCCCC(=O)N1CCC(Cc2ccccc2OC)CC1`, for which the cytotoxicity at 10 µM came out at 7.28%.
`O=C(OC1CCC1)c1ncccc1OCC(F)(F)F`: the cytotoxicity at 10 µM was -12.6%.
With `Cc1csc(CCNC(=O)C2CCOC2)n1` (configuration not stated) the figure was -6.17%.
Regarding `CC(O)CN1CCN(C(=O)c2cccn2Cc2cccnc2)CC1` (configuration not stated), the cytotoxicity at 10 µM was -9.15%.
With `CN(C)C(CNC(=O)NCc1cc[nH]n1)c1ccco1` (configuration not stated) the figure was -5.47%; with `Cc1nc(CCNC(=O)NC2CCCN(c3ncccn3)C2)cs1` (configuration not stated), -129%.
As to `CCNC(=O)CNC(=O)Nc1c(F)cc(F)cc1-c1ccccc1`, the cytotoxicity at 10 µM was -7.55%.
As for `CCN(C(=O)NCCc1cccc(F)c1F)C(C)CS(C)(=O)=O` (configuration not stated), the cytotoxicity at 10 µM was found to be 11.9%.
Take `NC(=O)NCC1CCCCN1C(=O)c1ccc(Br)s1` (configuration not stated): the cytotoxicity at 10 µM is -0.147%.
On to `O=C(Nc1cccn(Cc2ccc(F)cc2)c1=O)c1csnn1`, for which the cytotoxicity at 10 µM was 1.51%.
Regarding `COc1cc(C(=O)N(C)C)ccc1NC(=O)c1ccsc1`, the cytotoxicity at 10 µM is -2.53%.
As for `Cc1cccc(I)c1C(=O)NCc1ncc[nH]1`, the cytotoxicity at 10 µM was 0.392%.
On to `OCC(CO)Nc1ccc2c(Cl)ccc(Cl)c2n1`, for which the cytotoxicity at 10 µM was -3.04%.
With `CCOCCCC(=O)Nc1cccnc1-n1ccnc1C`, the cytotoxicity at 10 µM was determined as 9.21%.
As to `Cc1cc(NCCS(C)(=O)=O)nc2ccccc12`, the cytotoxicity at 10 µM stood at 0.748%.
Take `Cc1ncc(COc2cccc3c2NC(=O)CO3)s1`: the cytotoxicity at 10 µM was -3.13%.
Regarding `CC(NC(=O)NCCCn1cccn1)c1cccnc1` (configuration not stated), the cytotoxicity at 10 µM turned out to be 23.1%.
`CS(=O)(=O)CCSc1cccc(C#N)c1`: the cytotoxicity at 10 µM is -5.61%.
Turning to `CC(C)c1cnc(CNc2c(F)cccc2-n2cccn2)o1`, the cytotoxicity at 10 µM is -6.07%.
With `Cc1ccn(-c2ccccc2NCc2ncc[nH]2)n1`, the cytotoxicity at 10 µM is -5.95%.
With `Cc1noc(C(C)C)c1C(=O)NS(=O)(=O)c1ccc2c(c1)OCCCO2`, the cytotoxicity at 10 µM was -9.06%.
With `CC(C)n1nc(CN2CCCC2=O)c2c1CN(C(=O)c1ccc[nH]1)C2`, the cytotoxicity at 10 µM came to 5.39%.
`O=C([C@@H]1COC[C@H]2CN(C3CCCCC3)C[C@H]21)N1CCOCC1`: the cytotoxicity at 10 µM was -107%.
For `Cc1ccc(C(=O)N2C[C@@H]3OCCN(CC4CCCC4)[C@@H]3C2)cn1`, the cytotoxicity at 10 µM was -76%.
For the compound `c1ccc(COC[C@@H]2CC[C@H]3[C@H](CCN3c3ncccn3)O2)nc1`, the cytotoxicity at 10 µM is -74.6%.
Turning to `CCc1nnsc1C(=O)NCCC1CCCN(C(C)C)C1` (configuration not stated), the cytotoxicity at 10 µM was 4.95%.
Consider `CN1CC2(CCCN(CCOCc3ccccc3)C2)OC1=O` (configuration not stated), for which the cytotoxicity at 10 µM was -10.4%.
For the compound `CC(C)CN1CCCn2nc(CNC(=O)CN3CCOC3=O)cc2C1`, the cytotoxicity at 10 µM is 0.541%.
For `CN(Cc1ccoc1)C(=O)CN1C(=O)OC(C)(C)C1=O`, the cytotoxicity at 10 µM is -128%.
As for `CC(C)c1nccn1CCCNC(=O)c1ccc(-c2cn[nH]c2)nc1`, the cytotoxicity at 10 µM is -5.84%.
For the compound `c1ccc(CCc2noc(CN3CCC(N4CCSCC4)CC3)n2)cc1`, the cytotoxicity at 10 µM was -8.01%.
On to `O=c1[nH]c(-c2ccccn2)nc2c1CCN(S(=O)(=O)N1CCCC1)C2`, for which the cytotoxicity at 10 µM is 8.85%.
Take `CCn1nc(CC(C)C)cc1C(=O)N1CCOCC(O)C1` (configuration not stated): the cytotoxicity at 10 µM is -14.3%.
`CC(C)c1noc(CC[C@@H]2CCCN3CCCC[C@H]23)n1`: the cytotoxicity at 10 µM was -0.143%.
For `CN(C)c1nc(NCc2cccnc2N)ncc1F`, the cytotoxicity at 10 µM is -2.11%.
Regarding `CCCc1cc(C(=O)NCCCn2nnc3ccccc32)no1`, the cytotoxicity at 10 µM is -12.5%.
The figure for `COC(=O)c1ccccc1C(=O)N(CCN(C)C)Cc1sccc1C` is -129%.
For `CCn1ccnc1CN1CCC(=O)N(CC2CC2)C(C(C)C)C1` (configuration not stated), the cytotoxicity at 10 µM was -10.3%.
As for `O=c1cc(-c2ccncc2)nc(-c2ccc(CN3CC[C@H](O)C3)cc2)[nH]1`, the cytotoxicity at 10 µM is 4.48%.
On to `O=C(NCCC1CN(C2CCCC2)CCO1)c1c[nH]c(=O)[nH]c1=O` (configuration not stated), for which the cytotoxicity at 10 µM was determined as 0.0436%.
For the compound `CCC(CC)CN1CCCn2nc(CNC(=O)COC)cc2C1`, the cytotoxicity at 10 µM is 2.66%.
Take `c1cncc(-n2cnnc2CC2CCNCC2)c1`: the cytotoxicity at 10 µM is -20.1%.
In the case of `CN1C(=O)CC(C(=O)O)C12CCN(Cc1ccc(Cl)cc1F)CC2` (configuration not stated), the cytotoxicity at 10 µM is -7.82%.
Take `CCN1CC2(CCN(CCOCCO)CC2)CC(c2ccccc2)C1=O` (configuration not stated): the cytotoxicity at 10 µM stood at 42.4%.
For the compound `CCn1c(Cn2cncn2)nnc1C1CCN(C(=O)CCSC)CC1`, the cytotoxicity at 10 µM was -13.6%.
With `c1csc(N2CCCN(Cc3noc(C4CC4)n3)CC2)n1`, the cytotoxicity at 10 µM stood at 3.41%.
Consider `CSc1ccc(CN(C)C(=O)c2cc3c([nH]c2=O)CCCC3=O)cc1`, for which the cytotoxicity at 10 µM is -1.25%.
With `COCCCNC(=O)CN(C)C(=O)c1ccc(OC)cc1O` the figure was -10.7%; with `N#Cc1ccsc1NC(=O)CN1CCOC(Cn2cccn2)C1` (configuration not stated), -5.66%; with `COCCN1CCN(Cc2csc(-c3cnn(C)c3)n2)CC1`, -9.71%.
Take `CCNc1cc2c(nn1)CCN(C(=O)c1ccnc(C)n1)C2`: the cytotoxicity at 10 µM is -5.04%.
The figure for `O=S(=O)(CCCN1CCCC(Cn2cncn2)C1)c1ccccc1` (configuration not stated) is -11.7%.
Consider `CCN(CC)C(=O)NCCc1ccn(-c2ccccc2)n1`, for which the cytotoxicity at 10 µM is -14%.
On to `Cc1cc(CN2Cc3ccccc3CC2c2nnc(C)o2)no1` (configuration not stated), for which the cytotoxicity at 10 µM stood at 2.89%.
With `CC(C)C(CNC(=O)Nc1cn[nH]c1)N1CCOCC1` (configuration not stated) the figure was -6.83%; with `Cc1ccc(C(=O)N2CCCN(Cc3cscn3)CC2)o1`, -10.6%.
`Cc1nn(C)c(N2CCOCC2)c1CNCc1ccc2c(c1)OCO2`: the cytotoxicity at 10 µM is -17.8%.
Regarding `Cc1nnc(N2CCC(CCN(C)C)CC2)c(C#N)c1C`, the cytotoxicity at 10 µM is -1.33%.
Regarding `CCc1noc(C)c1C(=O)N1CCCN(Cc2csc(C)n2)CC1`, the cytotoxicity at 10 µM was -2.81%.
Take `CC(C)OCCCNC(=O)CS(=O)(=O)Cc1ccc(Cl)c(Cl)c1`: the cytotoxicity at 10 µM is -9.7%.
Regarding `O=C(NCCOc1cccc(Cl)c1)C1CC(=O)N(CC2CC2)C1` (configuration not stated), the cytotoxicity at 10 µM is -0.98%.
In the case of `O=C(COC(=O)Cc1cccs1)NCc1cccc(NC(=O)C2CC2)c1`, the cytotoxicity at 10 µM was -8.08%.
Consider `COC(=O)c1cccc(OCCn2nc(-c3cccs3)oc2=O)c1`, for which the cytotoxicity at 10 µM was -6.56%.
Take `CCn1nc2c(cc1=O)CN(Cc1nc(-c3ccsc3)no1)CC2`: the cytotoxicity at 10 µM is -17.1%.
Regarding `O=C(c1cccnc1N1CCOCC1)N1CCCC(n2ccnc2)C1` (configuration not stated), the cytotoxicity at 10 µM was -3.56%.
`CCS(=O)(=O)CCN1CCCC1c1noc(C2CC2)n1` (configuration not stated): the cytotoxicity at 10 µM is -6.33%.
Turning to `CC(O)CN1CCN(C(=O)c2cccc(CC#N)c2)CC1` (configuration not stated), the cytotoxicity at 10 µM was -3.74%.
As for `CC(C)c1nnc2n1CCN(CCCS(=O)(=O)c1ccccc1)C2`, the cytotoxicity at 10 µM was -12.3%.
As for `CC(C)CC(=O)N1CCC2(CC1)OC(C(N)=O)Cn1ccnc12` (configuration not stated), the cytotoxicity at 10 µM is -105%.
With `CN(Cc1cccnc1)C[C@@H]1OC[C@H]2CN(Cc3ccco3)CC[C@H]21` the figure was -147%; with `Cc1nc(C)n(CC2CN(Cc3nccs3)Cc3nccn3C2)n1` (configuration not stated), -140%; with `O=C(NC[C@H]1OC[C@@H]2CN(Cc3ccco3)CC[C@@H]21)c1cccnc1`, -141%.
As for `O=C1N(c2cncnc2)CCC12CCCN(Cc1cccnc1)C2` (configuration not stated), the cytotoxicity at 10 µM was -79.6%.
For the compound `O=C(NCc1ccco1)[C@H]1CC[C@@H]2[C@@H](CCN2c2ncccn2)O1`, the cytotoxicity at 10 µM is -69.6%.
For `C1CN(CC2CCOCC2)Cc2c(COCC3CC3)nnn2C1`, the cytotoxicity at 10 µM is -130%.
On to `Cc1ccc(C(NC(=O)C2CCC(O)CC2)c2cccnc2)cc1C` (configuration not stated), for which the cytotoxicity at 10 µM came out at 24.2%.
Take `CCCC12CN3CC(C)(CN(C1)C3c1[nH]c(=O)[nH]c(=O)c1C)C2=O` (configuration not stated): the cytotoxicity at 10 µM came to 3.15%.
Turning to `O=C(Nc1ccc(F)cc1)N1C[C@@H]2C[C@H](C(=O)N3CCCC3)[C@H](C1)O2`, the cytotoxicity at 10 µM was 7.06%.
